Source: ChEMBL document CHEMBL1914304 (J Med Chem, 2011)

Key:
[1] = target: Sulfonylurea receptor 2, Kir6.2 (Homo sapiens) (UniProt Q14654+O60706); experiment: Inhibition of Kir6.2/SUR2A at 10 uM after 5 mins by patch clamp assay
In short: (§1)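 Fixed-concentration screen across a panel of 12 cloned cardiac ion channels. The compound was tested at 10 µM for 5 min exposure at room temperature by automated parallel patch clamp, in two cells (n ≥ 2) per channel. Values are mean percent inhibition of channel current.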

Kir2.1 = target: T1, Kir2.1 (Homo sapiens, UniProt P63252); experiment: Inhibition of Kir2.1 at 10 uM after 5 mins by patch clamp assay
T1 sequence (P63252 whole entry): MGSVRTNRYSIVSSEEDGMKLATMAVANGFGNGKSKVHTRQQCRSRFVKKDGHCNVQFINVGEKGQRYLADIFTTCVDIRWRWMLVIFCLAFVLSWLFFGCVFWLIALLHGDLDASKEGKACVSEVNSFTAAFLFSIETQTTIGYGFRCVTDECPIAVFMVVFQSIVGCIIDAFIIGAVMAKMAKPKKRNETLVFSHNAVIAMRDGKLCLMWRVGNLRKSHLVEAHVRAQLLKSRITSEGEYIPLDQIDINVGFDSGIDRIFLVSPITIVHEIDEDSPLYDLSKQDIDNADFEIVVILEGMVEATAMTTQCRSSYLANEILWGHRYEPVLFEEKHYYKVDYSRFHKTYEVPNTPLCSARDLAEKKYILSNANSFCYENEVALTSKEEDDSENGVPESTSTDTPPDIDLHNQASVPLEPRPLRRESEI
In short: (§2)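 Cardiac ion channel panel run by a contract lab on an automated parallel patch-clamp system at room temperature. Each of 12 cardiac channels was tested with 10 µM compound for 5 min exposure, in two cells per channel (n ≥ 2). Values are reported as mean % inhibition.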

Kv4.3 = target: T2, Kv4.3 (Homo sapiens, UniProt Q9UK17); experiment: Inhibition of Kv4.3 at 10 uM after 5 mins by patch clamp assay; in short: as §2
T2 sequence (Q9UK17 whole entry): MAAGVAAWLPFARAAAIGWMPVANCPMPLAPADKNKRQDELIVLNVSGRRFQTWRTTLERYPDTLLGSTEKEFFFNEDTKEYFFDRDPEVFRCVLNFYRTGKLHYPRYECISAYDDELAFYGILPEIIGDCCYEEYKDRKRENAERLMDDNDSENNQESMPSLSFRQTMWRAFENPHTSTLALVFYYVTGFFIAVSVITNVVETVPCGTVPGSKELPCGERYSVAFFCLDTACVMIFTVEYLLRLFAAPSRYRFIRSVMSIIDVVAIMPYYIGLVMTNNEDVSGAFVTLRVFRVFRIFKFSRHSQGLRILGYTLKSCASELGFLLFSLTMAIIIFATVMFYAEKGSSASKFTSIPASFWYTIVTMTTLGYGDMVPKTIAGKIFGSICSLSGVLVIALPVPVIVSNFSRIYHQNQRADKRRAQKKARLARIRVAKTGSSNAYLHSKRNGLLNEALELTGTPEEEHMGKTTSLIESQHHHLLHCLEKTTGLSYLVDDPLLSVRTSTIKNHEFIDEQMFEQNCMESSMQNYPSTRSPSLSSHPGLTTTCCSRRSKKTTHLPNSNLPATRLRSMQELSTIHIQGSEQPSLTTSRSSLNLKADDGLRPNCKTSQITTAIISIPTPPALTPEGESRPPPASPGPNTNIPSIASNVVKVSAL

[2] = target: T3, Potassium/sodium hyperpolarization-activated cyclic nucleotide-gated channel 4 (Homo sapiens) (UniProt Q9Y3Q4); experiment: Inhibition of HCN4 at 10 uM after 5 mins by patch clamp assay; in short: as §2
T3 sequence (whole entry): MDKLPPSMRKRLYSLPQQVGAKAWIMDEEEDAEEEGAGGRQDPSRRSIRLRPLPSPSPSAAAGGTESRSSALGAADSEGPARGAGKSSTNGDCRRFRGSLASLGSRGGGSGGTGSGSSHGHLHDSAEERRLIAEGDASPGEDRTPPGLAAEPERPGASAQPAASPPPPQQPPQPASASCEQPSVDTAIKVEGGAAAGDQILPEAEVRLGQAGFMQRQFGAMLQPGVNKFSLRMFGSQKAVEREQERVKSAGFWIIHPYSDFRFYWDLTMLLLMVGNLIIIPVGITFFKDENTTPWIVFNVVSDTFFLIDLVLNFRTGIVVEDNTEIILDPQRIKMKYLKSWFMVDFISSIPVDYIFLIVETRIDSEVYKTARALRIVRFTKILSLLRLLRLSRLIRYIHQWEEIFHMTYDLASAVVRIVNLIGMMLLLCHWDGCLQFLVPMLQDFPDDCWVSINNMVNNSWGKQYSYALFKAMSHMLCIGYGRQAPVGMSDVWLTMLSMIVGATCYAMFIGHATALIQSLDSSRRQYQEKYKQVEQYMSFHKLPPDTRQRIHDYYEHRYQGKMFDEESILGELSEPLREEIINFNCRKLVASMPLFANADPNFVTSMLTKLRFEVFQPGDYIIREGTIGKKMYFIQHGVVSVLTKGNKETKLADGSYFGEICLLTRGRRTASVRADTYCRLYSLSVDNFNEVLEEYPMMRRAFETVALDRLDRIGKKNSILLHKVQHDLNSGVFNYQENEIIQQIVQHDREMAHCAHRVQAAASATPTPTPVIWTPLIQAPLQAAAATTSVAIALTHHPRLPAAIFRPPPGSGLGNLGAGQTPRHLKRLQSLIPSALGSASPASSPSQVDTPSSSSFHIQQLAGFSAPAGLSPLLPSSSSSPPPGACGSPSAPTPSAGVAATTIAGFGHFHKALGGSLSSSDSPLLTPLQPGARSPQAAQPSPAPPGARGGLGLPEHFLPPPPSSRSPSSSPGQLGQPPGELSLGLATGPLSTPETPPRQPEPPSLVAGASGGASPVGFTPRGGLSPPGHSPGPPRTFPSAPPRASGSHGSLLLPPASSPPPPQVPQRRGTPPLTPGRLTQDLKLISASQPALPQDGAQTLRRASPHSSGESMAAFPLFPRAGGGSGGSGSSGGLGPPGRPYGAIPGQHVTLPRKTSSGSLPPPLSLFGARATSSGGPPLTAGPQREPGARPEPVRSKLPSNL

[3] = target: Sulfonylurea receptor 2, Kir6.2 (Homo sapiens, UniProt O60706+Q14654); experiment: Inhibition of human kir6.2/SUR2A ion channel coexpressed in human HEK293 cells after 5 mins by patch clamp assay; type: cell-based
Sequence of Sulfonylurea receptor 2, Kir6.2 (Q14654 whole entry): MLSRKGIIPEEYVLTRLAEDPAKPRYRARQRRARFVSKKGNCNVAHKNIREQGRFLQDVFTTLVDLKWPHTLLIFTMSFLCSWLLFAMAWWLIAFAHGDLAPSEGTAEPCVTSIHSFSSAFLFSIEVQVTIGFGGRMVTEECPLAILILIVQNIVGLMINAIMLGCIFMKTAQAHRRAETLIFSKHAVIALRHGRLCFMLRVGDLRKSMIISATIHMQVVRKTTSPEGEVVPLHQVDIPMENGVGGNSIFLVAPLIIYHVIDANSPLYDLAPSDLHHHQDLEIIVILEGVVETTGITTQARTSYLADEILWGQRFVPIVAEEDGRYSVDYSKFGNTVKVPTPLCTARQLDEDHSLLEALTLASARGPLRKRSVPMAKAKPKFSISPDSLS
Sequence of Sulfonylurea receptor 2, Kir6.2 (O60706 whole entry): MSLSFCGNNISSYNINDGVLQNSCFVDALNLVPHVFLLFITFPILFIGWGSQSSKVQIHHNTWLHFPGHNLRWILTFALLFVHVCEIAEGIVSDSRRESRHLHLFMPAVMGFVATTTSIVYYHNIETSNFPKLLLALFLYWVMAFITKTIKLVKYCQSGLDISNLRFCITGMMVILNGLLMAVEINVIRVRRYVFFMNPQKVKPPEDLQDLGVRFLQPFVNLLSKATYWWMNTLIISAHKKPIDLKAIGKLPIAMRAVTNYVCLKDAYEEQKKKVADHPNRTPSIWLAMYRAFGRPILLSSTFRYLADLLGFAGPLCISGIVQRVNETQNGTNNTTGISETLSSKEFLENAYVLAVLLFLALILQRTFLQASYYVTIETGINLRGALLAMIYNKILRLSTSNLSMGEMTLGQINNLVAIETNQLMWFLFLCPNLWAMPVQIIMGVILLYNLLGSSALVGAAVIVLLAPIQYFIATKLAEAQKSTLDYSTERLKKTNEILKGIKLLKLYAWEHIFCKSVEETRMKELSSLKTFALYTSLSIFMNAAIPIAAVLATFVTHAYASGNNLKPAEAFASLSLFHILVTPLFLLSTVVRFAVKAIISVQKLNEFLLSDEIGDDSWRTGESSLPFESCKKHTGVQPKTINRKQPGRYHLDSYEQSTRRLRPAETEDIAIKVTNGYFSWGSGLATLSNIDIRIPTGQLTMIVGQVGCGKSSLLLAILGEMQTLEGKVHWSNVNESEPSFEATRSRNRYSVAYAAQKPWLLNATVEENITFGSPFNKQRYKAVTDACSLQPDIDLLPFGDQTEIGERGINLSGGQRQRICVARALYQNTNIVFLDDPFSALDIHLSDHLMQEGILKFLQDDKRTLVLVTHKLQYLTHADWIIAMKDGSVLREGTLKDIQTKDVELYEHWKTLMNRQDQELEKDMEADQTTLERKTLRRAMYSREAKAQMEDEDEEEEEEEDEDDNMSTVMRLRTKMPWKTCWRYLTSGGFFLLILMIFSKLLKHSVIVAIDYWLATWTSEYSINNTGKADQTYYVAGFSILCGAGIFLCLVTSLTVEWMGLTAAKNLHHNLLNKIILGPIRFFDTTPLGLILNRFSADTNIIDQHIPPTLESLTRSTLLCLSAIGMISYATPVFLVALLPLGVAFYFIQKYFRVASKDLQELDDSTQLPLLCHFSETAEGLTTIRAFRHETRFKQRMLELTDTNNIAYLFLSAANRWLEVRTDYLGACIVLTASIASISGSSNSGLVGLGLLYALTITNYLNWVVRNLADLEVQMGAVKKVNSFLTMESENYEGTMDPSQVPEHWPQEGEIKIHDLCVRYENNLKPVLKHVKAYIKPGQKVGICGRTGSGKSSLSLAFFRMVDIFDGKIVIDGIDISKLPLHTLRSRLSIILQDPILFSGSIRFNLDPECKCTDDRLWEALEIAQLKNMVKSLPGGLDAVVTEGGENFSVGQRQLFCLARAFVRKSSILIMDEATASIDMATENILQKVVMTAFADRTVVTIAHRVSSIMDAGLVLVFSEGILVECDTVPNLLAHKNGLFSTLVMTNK
In short: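 Human KCNJ11 (Kir6.2) and SUR2A were co-expressed in HEK293 cells to give the ATP-sensitive current IKATP. The assay was run at room temperature by automated parallel patch clamp, with dose-response at 0.2, 0.6, 1.6 and 5 µM. Exposure was 5 min per concentration, with each concentration in two cells (n ≥ 2).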

[4] = Inhibition of KvLQT/minK at 10 uM after 5 mins by patch clamp assay; in short: as §1
[5] = target: Voltage-dependent T-type calcium channel subunit alpha-1H (Homo sapiens) (UniProt O95180); experiment: Inhibition of Cav3.2 at 10 uM after 5 mins by patch clamp assay; in short: as §1
Sequence of Voltage-dependent T-type calcium channel subunit alpha-1H (Homo sapiens) (O95180 whole entry): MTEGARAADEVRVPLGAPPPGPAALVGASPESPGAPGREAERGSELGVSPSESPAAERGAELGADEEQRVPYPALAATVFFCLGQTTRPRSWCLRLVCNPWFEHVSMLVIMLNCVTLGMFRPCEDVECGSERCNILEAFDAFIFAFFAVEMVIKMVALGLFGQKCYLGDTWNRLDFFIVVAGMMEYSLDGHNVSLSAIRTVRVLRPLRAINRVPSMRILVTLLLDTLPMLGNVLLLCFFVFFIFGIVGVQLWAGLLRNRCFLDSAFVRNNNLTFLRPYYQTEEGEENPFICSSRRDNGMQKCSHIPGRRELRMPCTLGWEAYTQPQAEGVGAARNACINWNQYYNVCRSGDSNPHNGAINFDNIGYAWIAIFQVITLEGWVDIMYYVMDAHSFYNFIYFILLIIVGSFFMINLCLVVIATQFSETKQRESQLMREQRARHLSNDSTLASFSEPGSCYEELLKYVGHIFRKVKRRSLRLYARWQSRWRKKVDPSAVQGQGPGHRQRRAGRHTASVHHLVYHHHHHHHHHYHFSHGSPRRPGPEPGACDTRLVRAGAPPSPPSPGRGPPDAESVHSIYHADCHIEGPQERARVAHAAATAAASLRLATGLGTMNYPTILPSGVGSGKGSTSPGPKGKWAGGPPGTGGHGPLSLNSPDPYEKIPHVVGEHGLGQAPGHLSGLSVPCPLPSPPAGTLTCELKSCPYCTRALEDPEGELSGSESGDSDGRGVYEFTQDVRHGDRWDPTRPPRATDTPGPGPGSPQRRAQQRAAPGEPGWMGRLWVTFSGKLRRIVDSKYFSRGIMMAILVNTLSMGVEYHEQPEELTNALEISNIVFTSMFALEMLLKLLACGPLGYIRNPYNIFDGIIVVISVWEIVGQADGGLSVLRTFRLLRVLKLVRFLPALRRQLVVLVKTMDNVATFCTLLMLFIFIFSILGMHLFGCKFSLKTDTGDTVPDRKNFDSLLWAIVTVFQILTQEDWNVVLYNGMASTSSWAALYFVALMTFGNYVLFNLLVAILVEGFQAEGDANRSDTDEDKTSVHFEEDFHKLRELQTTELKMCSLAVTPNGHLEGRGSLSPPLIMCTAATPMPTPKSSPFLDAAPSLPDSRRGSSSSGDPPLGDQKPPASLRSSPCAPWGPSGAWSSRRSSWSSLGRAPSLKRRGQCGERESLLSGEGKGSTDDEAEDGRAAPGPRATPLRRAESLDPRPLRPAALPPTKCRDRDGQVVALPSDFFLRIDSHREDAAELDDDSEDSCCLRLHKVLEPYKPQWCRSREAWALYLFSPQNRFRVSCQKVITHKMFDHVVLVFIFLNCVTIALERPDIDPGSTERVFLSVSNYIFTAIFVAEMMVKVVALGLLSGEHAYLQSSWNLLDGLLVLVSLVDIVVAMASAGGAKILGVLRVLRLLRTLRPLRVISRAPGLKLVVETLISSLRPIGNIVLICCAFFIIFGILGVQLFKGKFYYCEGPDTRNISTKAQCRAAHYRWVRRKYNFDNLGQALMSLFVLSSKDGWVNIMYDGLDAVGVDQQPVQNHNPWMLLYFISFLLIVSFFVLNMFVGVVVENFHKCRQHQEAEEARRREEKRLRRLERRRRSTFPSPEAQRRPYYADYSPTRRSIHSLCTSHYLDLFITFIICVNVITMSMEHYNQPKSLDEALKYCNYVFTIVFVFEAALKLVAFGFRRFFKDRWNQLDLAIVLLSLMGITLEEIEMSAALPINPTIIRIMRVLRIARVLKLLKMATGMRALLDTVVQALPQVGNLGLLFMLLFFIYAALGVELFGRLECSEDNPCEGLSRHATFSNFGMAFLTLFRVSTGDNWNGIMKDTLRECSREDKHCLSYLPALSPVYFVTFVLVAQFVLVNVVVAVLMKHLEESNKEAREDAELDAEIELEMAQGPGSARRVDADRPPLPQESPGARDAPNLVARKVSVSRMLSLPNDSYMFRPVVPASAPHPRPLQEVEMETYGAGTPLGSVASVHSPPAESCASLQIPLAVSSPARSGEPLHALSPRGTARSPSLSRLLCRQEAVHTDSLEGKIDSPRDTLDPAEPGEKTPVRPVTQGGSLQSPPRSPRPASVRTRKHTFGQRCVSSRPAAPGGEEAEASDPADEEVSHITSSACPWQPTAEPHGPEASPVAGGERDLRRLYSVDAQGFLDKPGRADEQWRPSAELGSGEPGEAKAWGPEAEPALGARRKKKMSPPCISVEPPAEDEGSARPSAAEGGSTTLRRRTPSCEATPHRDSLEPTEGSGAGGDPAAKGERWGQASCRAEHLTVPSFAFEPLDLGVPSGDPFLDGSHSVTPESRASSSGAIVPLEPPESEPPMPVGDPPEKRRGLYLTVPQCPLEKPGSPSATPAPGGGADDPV

CCCNCC(O)COc1ccccc1C(=O)CCc1ccccc1 (racemic) [PROPAFENONE]
inhibition [1]: 89.6% | inhibition at 5 min, 10 µM (Kir2.1): 0.2% | inhibition at 5 min, 10 µM (Kv4.3): 44.1% | inhibition [2]: 54.6% | IC50 [3]: 2200 nM | inhibition [4]: 33% | inhibition [5]: 60.2%
